Tests used:
[1] = Body weight at time of sacrifice; format: in vivo, rat; details: female rats, high dose, PND37, vs vehicle and low dose; non-significant
Outline: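 Male and female Wistar rats received a daily oral gavage of vehicle (acetate buffer pH 4.68:PEG300, 50:50 v/v) or test compound at 0.1 or 1.0 mg/kg, starting on PND7. Rats were euthanized on PND14 or PND37, and body weight was recorded at sacrifice.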

Wistar rats = test: Histology and immunohistochemistry of mandibles; format: in vivo, rat

## CCN1CCN(c2ccc(Nc3cc(N(C)C(=O)Nc4c(Cl)c(OC)cc(OC)c4Cl)ncn3)cc2)CC1 [infigratinib, 3-(2,6-Dichloro-3,5-dimethoxy-phenyl)-1-{6-[4-(4-ethyl-piperazin-1-yl)-phenylamino]-pyrimidin-4-yl}-1-methyl-urea]
[1]
  Body weight: trend toward lower body weight
Wistar rats; female rats, high dose, PND37 (vehicle 75%)
  Rats with root resorption (cathepsin K staining): 25%
Wistar rats; female rats, low dose, PND37 (vehicle 75%)
  Rats with root resorption (cathepsin K staining): 50%
Wistar rats; male rats, low or high dose, PND37 (vehicle 25%)
  Rats with root resorption (cathepsin K staining): no male rats in either low or high dose groups exhibited root resorption

— paper PMC10784415 (Developmental dynamics : an official publication of the …, 2023)
